# Results published in the RNAGym collection of RNA variant scans (doi:10.1038/nmeth.2970).
# B1: NELF-E aptamer (parent)
# chain: CCCAACGACUGCCGAGCGAGAUUACGCUUGAGCGCCCCACUGAGGAUGCCCACGGGCGAUUGGGGCACGG
# Variants of: B1
# Experiment: HiTS-RAP
# Details: with NELF-E (Drosophila)
# Method in brief: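 Kd came from weighted Hill fits to the first binding curve, with intensities normalised to sequencing intensity and averaged per sequence, keeping only fits whose variance was below 1,000,000. That curve was imaged on an Illumina GAIIx flowcell, where sequenced aptamer DNA templates with a T7 promoter and ter site had been transcribed in situ by T7 RNA polymerase and halted by GST-Tus (30 minutes, 37°C). Before each image, clusters equilibrated for 30 minutes at room temperature with NELF-E-mOrange at 0.064 to 1000 nM in HEPES binding buffer.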
row,Variant,Kd [nM]
1,CCCAACGACUACCGAGCGAGAUUACGCUUGAGCGCCCCUCUGAGGAUGCCCACGGGCGAUUGGGGCACGG [G11A A39U],24.2
2,CCCGACGACUGCCGAGCGAGAUUACGCUUGAGCGCCCCACUGAGGAUGCCCACGGGCGAGUGGGGCACGG [A4G U60G],6.94
3,CCCAACGACUUCCGAGCGAGAUUACGCUUAAGCGCCCCACUGAGGAUGCCCACGGGCGAUUGGGGCACGG [G11U G30A],5.79
4,CCCAAGGACAGCCGAGCGAGAUUACGCUUGAGCGCCCCACUGAGGAUGCCCACGGGCGAUUGGGGCACGG [C6G U10A],5.16
5,CCCAGCGACUGCCAAGCGAGAUUACGCUUGAGCGCCCCACUGAGGAUGCCCACGGGCGAUUGGGGCACGG [A5G G14A],6.54
6,CCCAACGACUUCCGAGCGAGAUUACGCUUGAGCGCCUCACUGAGGAUGCCCACGGGCGAUUGGGGCACGG [G11U C37U],7.71
7,CCCAACGACUGCCGAUCGAGUUUACGCUUGAGCGCCCCACUGAGGAUGCCCACGGGCGAUUGGGGCACGG [G16U A21U],6.82
8,CCCAACGACUGCCGAUCGAGGUUACGCUUGAGCGCCCCACUGAGGAUGCCCACGGGCGAUUGGGGCACGG [G16U A21G],5.22
9,CCCAUCGACUGCCGAGCGAGAUUACGCUUGAGCGCCCCACUGAGGAUGCCCACGGGCGAUUGUGGCACGG [A5U G63U],15.8
10,CCCAACGACGGCCGAGCGAGAUUACGCUUGAGCGCCCCACUGAGGAUGCCCACUGGCGAUUGGGGCACGG [U10G G54U],6.86
11,CCCAACGACUGCCGAGCGAGACUACGCUUGAGCGCCCCACUGAGGAAGCCCACGGGCGAUUGGGGCACGG [U22C U47A],10.5
12,CCCAACGAGUGCCGAGCGAGAUUACGCUUGAGCGCCCCACUGAGGAGGCCCACGGGCGAUUGGGGCACGG [C9G U47G],5.29
13,CCCAACGACUGCGGAGCGAUAUUACGCUUGAGCGCCCCACUGAGGAUGCCCACGGGCGAUUGGGGCACGG [C13G G20U],6.39
14,CCCAGCGACUGCCGAGCGAGAUUGCGCUUGAGCGCCCCACUGAGGAUGCCCACGGGCGAUUGGGGCACGG [A5G A24G],6.27
15,CCCAACGACGGCCGAGCGAGAUUACGCUUGAUCGCCCCACUGAGGAUGCCCACGGGCGAUUGGGGCACGG [U10G G32U],5.18
16,CCCAACGACUGUCGAGCGAGAUUACGCUUGGGCGCCCCACUGAGGAUGCCCACGGGCGAUUGGGGCACGG [C12U A31G],6.76
17,CCCAACGACUUCCGAGCGAGAUUACGCUUGAGCGCCCCACUGAGGAUGCCCACGGGCGUUUGGGGCACGG [G11U A59U],48.9
18,CCCGACGACUGCCGAGCGAGAUUACGCUUGAGCGCCCCACUGAGGAUGCCCACAGGCGAUUGGGGCACGG [A4G G54A],14.1
19,CCCAGCGACUGCCGAGCGAGAUUACUCUUGAGCGCCCCACUGAGGAUGCCCACGGGCGAUUGGGGCACGG [A5G G26U],7.39

row,Variant,Kd [nM]
1,CCCAACGACUGCCGAGCGAGAUUACGCUAGUGCGCCCCACUGAGGAUGCCCACGGGCGAUUGGGGCACGG [U29A A31U],4.6
2,CCCAAAGACUGCGGAGCGAGAUUACGCUUGAGCGCCCCACUGAGGAUGCCCACGGGCGAUUGGGGCACGG [C6A C13G],5.49
3,CCCAACUACUGCCGAGCGAGGUUACGCUUGAGCGCCCCACUGAGGAUGCCCACGGGCGAUUGGGGCACGG [G7U A21G],6.51
4,CCCGACAACUGCCGAGCGAGAUUACGCUUGAGCGCCCCACUGAGGAUGCCCACGGGCGAUUGGGGCACGG [A4G G7A],6.95
5,CCCAACGACUGCCGAGCGGGAUUACGCUUGAGCGCCCCACCGAGGAUGCCCACGGGCGAUUGGGGCACGG [A19G U41C],92.4
6,CCCAACGACUGCGGAGCGAGAUUACGCUUGAGCUCCCCACUGAGGAUGCCCACGGGCGAUUGGGGCACGG [C13G G34U],5.43
7,CCCAACGAGUGCCGAGCGAGAUUACGCUUGAGCGCCCCACUGAGGAUGCCCACGGGCGAUUGAGGCACGG [C9G G63A],15.9
8,CCCAACGACUGCCGAGCGAGCUUACGCUUGAGCGCCCCACUGAGGAUGCCCACGGGCGAUUGGGGCACGG [A21C],5.33
9,CCCAACGACUGCCGAGCGAGAUGACGCUGGAGCGCCCCACUGAGGAUGCCCACGGGCGAUUGGGGCACGG [U23G U29G],5.13
10,CCCGACGACUGCCGAGCGAGAUUAAGCUUGAGCGCCCCACUGAGGAUGCCCACGGGCGAUUGGGGCACGG [A4G C25A],6.24
11,CCCAACAACUUCCGAGCGAGAUUACGCUUGAGCGCCCCACUGAGGAUGCCCACGGGCGAUUGGGGCACGG [G7A G11U],7.32
12,CCCAAAGAGUGCCGAGCGAGAUUACGCUUGAGCGCCCCACUGAGGAUGCCCACGGGCGAUUGGGGCACGG [C6A C9G],7.55
13,CCCAGCGACUGCUGAGCGAGAUUACGCUUGAGCGCCCCACUGAGGAUGCCCACGGGCGAUUGGGGCACGG [A5G C13U],5.63
14,CCCAACGACUGCGGAGCGAGAUUGCGCUUGAGCGCCCCACUGAGGAUGCCCACGGGCGAUUGGGGCACGG [C13G A24G],5.57
15,CCCAGCGACUGCCGAGCGAGAUUACGCUUGAGCGCCCCACUGAGGAUGCCCACGGGCGAUUGUGGCACGG [A5G G63U],12.1
16,CCCGACGACUGCCGAGCGAGAAUACGCUUGAGCGCCCCACUGAGGAUGCCCACGGGCGAUUGGGGCACGG [A4G U22A],6.17
17,CCCUACGACUGCCGAGCGAGAUGACGCUUGAGCGCCCCACUGAGGAUGCCCACGGGCGAUUGGGGCACGG [A4U U23G],6.29
18,CCCAACGACUGCCGAGCGAGAUGACACUUGAGCGCCCCACUGAGGAUGCCCACGGGCGAUUGGGGCACGG [U23G G26A],6.05
19,CCCGACGACUGCCGAUCGAGAUUACGCUUGAGCGCCCCACUGAGGAUGCCCACGGGCGAUUGGGGCACGG [A4G G16U],6.47
